Active and inactive are the calls of the source. The calls are words filed in the database; no cut-off is given here.
Legend:
[1] = test system: MDA-MB-231; experiment: Antiinvasive activity in human MDA-MB-231 at 5 uM after 24 hrs by BME cell invasion assay; assay type: functional, cell-based
Procedure, shortened: (§1)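 Cultrex 96-well BME invasion kit (Boyden-type, 8 µm PET membrane), BME 1X coat set overnight at 37 °C. 50,000 MDA-MB-231 cells in serum-free RPMI put in the top chamber with compound at 5 µM. The lower chamber held RPMI with 10% FBS, fibronectin and 10 nM fMLP as chemoattractants. Migration ran 24 h at 37 °C. Invaded cells were loaded with calcein-AM for 1 h and read by fluorescence (ex 485/em 520 nm).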

[2] = test system: MDA-MB-231; experiment: Antiproliferative activity against human MDA-MB-231 cells after 96 hrs by MTT assay; assay type: functional, cell-based; details: MDA-MB-231, 96 h
Procedure, shortened: (§2)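 Cells were grown in RPMI with 10% FBS, 2 mmol/L glutamine and penicillin/streptomycin at 37 °C, 5% CO2. They were seeded at 8 × 10^3 cells/well and left to attach for 24 h. Medium was then changed to serum-free RPMI containing compound at 20, 10, 5 or 2 µM for 96 h. MTT was added for 4 h, then solubilized, and A570 read. Cell number came from a hemocytometer standard curve. IC50 was taken by nonlinear regression of log concentration vs cells/well.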

[3] = test system: MCF7; experiment: Antiproliferative activity against human MCF7 cells after 96 hrs by MTT assay; assay type: functional, cell-based; details: MCF7, 96 h; procedure, shortened: as §2
[4] = Inhibition of EGF-dependent mouse +SA cells growth; assay type: functional, +SA cell
[5] = test system: MDA-MB-231; experiment: Antiinvasive activity in human MDA-MB-231 assessed as cell migration at 5 uM after 24 hrs by BME cell invasion assay; assay type: functional, cell-based; procedure, shortened: as §1
[6] = Antiproliferative activity against mouse +SA cells after 4 days by MTT assay; assay type: functional, cell-based; details: +SA cell, 96 h
Procedure, shortened: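 +SA mouse mammary epithelial cells were kept in serum-free medium with 10 ng/mL EGF and 10 µg/mL insulin as mitogens. They were plated at 5 × 10^4 cells/well, 6 wells/group, and fed compound at 0.01–1000 µM. Viable cell number was measured by MTT after 4 days of culture.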

[7] = Ratio of IC50 for gamma-tocotrienol to IC50 for drug against mouse +SA cells after 4 days by MTT assay; assay type: functional, +SA cell

IC50 [2] [µM] | IC50 [3] [µM] | Compound | Activity [1] | other results
> 10 | > 20 | CC(C)=CCC/C(C)=C/CC/C(C)=C/CC[C@]1(C)CCc2c(C)c(OC(=O)Nc3ccccc3)c(C)c(C)c2O1 |  | 
> 10 | 5.1 | CC(C)=CCC/C(C)=C/CC/C(C)=C/CC[C@]1(C)CCc2c(C)c(OC(=O)NS(=O)(=O)c3ccc(Cl)cc3)c(C)c(C)c2O1 |  | 
> 10 | > 20 | CC(C)=CCC/C(C)=C/CC/C(C)=C/CC[C@]1(C)CCc2c(C)c(OC(=O)NC(=O)Oc3ccccc3)c(C)c(C)c2O1 |  | 
> 10 | > 20 | CC(C)=CCC/C(C)=C/CC/C(C)=C/CC[C@]1(C)CCc2cc(OC(=O)NCc3ccccc3)cc(C)c2O1 |  | 
> 10 | 6.1 | CC(C)=CCC/C(C)=C/CC/C(C)=C/CC[C@]1(C)CCc2c(C)c(OC(=O)NS(=O)(=O)c3ccc(C)cc3)c(C)c(C)c2O1 |  | 
> 10 | > 20 | CC(C)=CCC/C(C)=C/CC/C(C)=C/CC[C@]1(C)CCc2cc(OC(=O)NS(=O)(=O)c3ccc(Cl)cc3)cc(C)c2O1 |  | 
> 10 | > 20 | CC(C)=CCC/C(C)=C/CC/C(C)=C/CC[C@]1(C)CCc2cc(OC(=O)Nc3ccccc3)c(C)c(C)c2O1 |  | 
7.2 | > 20 | CC(C)=CCC/C(C)=C/CC/C(C)=C/CC[C@]1(C)CCc2c(C)c(OC(=O)NCc3ccccc3)c(C)c(C)c2O1 |  | Activity [5]: 8%
> 10 | 4.5 | CC(C)=CCC/C(C)=C/CC/C(C)=C/CC[C@]1(C)CCc2c(C)c(OC(=O)NS(=O)(=O)c3ccccc3)c(C)c(C)c2O1 |  | 
 | > 20 | CC(C)=CCC/C(C)=C/CC/C(C)=C/CC[C@]1(C)CCc2cc(OC(=O)NC(=O)Oc3ccccc3)c(C)c(C)c2O1 |  | 
> 10 | 2.4 | CC(C)=CCC/C(C)=C/CC/C(C)=C/CC[C@]1(C)CCc2cc(OC(=O)NS(=O)(=O)c3ccc(C)cc3)c(C)c(C)c2O1 |  | IC50 [6]: 2 µM; Ratio IC50 [7]: 2
> 10 | > 20 | CC(C)=CCC/C(C)=C/CC/C(C)=C/CC[C@]1(C)CCc2cc(OC(=O)NS(=O)(=O)c3ccccc3)c(C)c(C)c2O1 |  | 
6.6 | > 20 | CC(C)=CCC/C(C)=C/CC/C(C)=C/CC[C@]1(C)CCc2cc(OC(=O)NS(=O)(=O)c3ccc(C)cc3)cc(C)c2O1 | Active | 
> 10 | > 20 | CC(C)=CCC/C(C)=C/CC/C(C)=C/CC[C@]1(C)CCc2cc(OC(=O)Nc3ccccc3)cc(C)c2O1 |  | 
 | 5.6 | CC(C)=CCC/C(C)=C/CC/C(C)=C/CC[C@]1(C)CCc2cc(OC(=O)NC(=O)Oc3ccccc3)cc(C)c2O1 |  | 
> 10 | > 20 | CC(C)=CCC/C(C)=C/CC/C(C)=C/CC[C@]1(C)CCc2cc(OC(=O)NS(=O)(=O)c3ccc(Cl)cc3)c(C)c(C)c2O1 |  | 
> 10 | > 20 | CC(C)=CCC/C(C)=C/CC/C(C)=C/CC[C@]1(C)CCc2c(C)c(O)c(C)c(C)c2O1 [ALPHA-TOCOTRIENOL] |  | 
> 10 | > 20 | CC(C)=CCC/C(C)=C/CC/C(C)=C/CC[C@]1(C)CCc2cc(OC(=O)NCc3ccccc3)c(C)c(C)c2O1 | Active | 
> 10 | 6.1 | CC(C)=CCC/C(C)=C/CC/C(C)=C/CC[C@]1(C)CCc2cc(OC(=O)NS(=O)(=O)c3ccccc3)cc(C)c2O1 |  | 
> 10 | 15.5 | CC(C)=CCC/C(C)=C/CC/C(C)=C/CC[C@]1(C)CCc2cc(O)cc(C)c2O1 [DELTA-TOCOTRIENOL] |  | 

The next lines start with the compound.

Compound | IC50 [2] [µM] | IC50 [3] [µM] | Activity [1] | other results
CC(C)=CCCOc1cc2c(c(C)c1C)O[C@](C)(CC/C=C(\C)CC/C=C(\C)CCC=C(C)C)CC2 |  |  | inactive | 
CC(C)=CCC/C(C)=C/CC/C(C)=C/CC[C@]1(C)CCc2cc(OC/C=C(\C)CC/C=C(\C)CCC=C(C)C)c(C)c(C)c2O1 |  |  | inactive | 
CC(C)=CCC/C(C)=C/CC/C(C)=C/CC[C@]1(C)CCc2cc(O)c(C)c(C)c2O1 [GAMMA-TOCOTRIENOL] | > 10 | 11.4 |  | inhibition (INH) [4]: 50%
CC(C)=CCC/C(C)=C/CC/C(C)=C/CC[C@]1(C)CCc2cc(OC/C=C(\C)CC/C=C(\C)CCC=C(C)C)cc(C)c2O1 |  |  | inactive | 
COc1cc(COc2c(C)c(C)c3c(c2C)CC[C@@](C)(CC/C=C(\C)CC/C=C(\C)CCC=C(C)C)O3)cc(OC)c1 |  |  | inactive | 
Cc1c(C)c2c(c(C)c1OC(=O)CCC(=O)O)CC[C@@](C)(CCCC(C)CCCC(C)CCCC(C)C)O2 (some centres undefined) |  | > 368 |  | 
CC(C)=CCC/C(C)=C/CC/C(C)=C/CC[C@]1(C)CCc2cc(OCCC(C)C)c(C)c(C)c2O1 |  |  | inactive | 
CC(C)=CCC/C(C)=C/CC/C(C)=C/CC[C@]1(C)CCc2c(C)c(OC/C=C(\C)CC/C=C(\C)CCC=C(C)C)c(C)c(C)c2O1 |  |  | inactive | 
COc1cccc(COc2cc3c(c(C)c2C)O[C@](C)(CC/C=C(\C)CC/C=C(\C)CCC=C(C)C)CC3)c1 |  |  | inactive | 
COc1cc2c(c(C)c1C)O[C@](C)(CC/C=C(\C)CC/C=C(\C)CCC=C(C)C)CC2 |  |  | inactive | 
COc1cccc(COc2c(C)c(C)c3c(c2C)CC[C@@](C)(CC/C=C(\C)CC/C=C(\C)CCC=C(C)C)O3)c1 |  |  | inactive | 
Cc1cc(C)c2c(c1C)O[C@](C)(CCCC(C)CCCC(C)CCCC(C)C)CC2 (some centres undefined) |  | 329 |  | 
COc1cc(COc2cc3c(c(C)c2C)O[C@](C)(CC/C=C(\C)CC/C=C(\C)CCC=C(C)C)CC3)cc(OC)c1 |  |  | inactive | 
Cc1c(C)c2c(c(C)c1OC(=O)[C@@H](N)CCCCN)CC[C@@](C)(CCCC(C)CCCC(C)CCCC(C)C)O2 (some centres undefined) |  | 12 |  | 

From ChEMBL document CHEMBL1158503, “Design and preliminary structure-activity relationship of redox-silent semisynthetic tocotrienol analogues as inhibitors for breast cancer proliferation and invasion” (Bioorg Med Chem, 2010)
